# Results collected from several papers.
# Each line is one published result; the experiments were not run side by side.
# RET: Proto-oncogene tyrosine-protein kinase receptor Ret (RET, Homo sapiens, UniProt P07949)
# RET M918T: Proto-oncogene tyrosine-protein kinase receptor Ret (RET, Homo sapiens, UniProt P07949, M918T)
# RET V804L: Proto-oncogene tyrosine-protein kinase receptor Ret (RET, Homo sapiens, UniProt P07949, V804L)
# RET V804M: Proto-oncogene tyrosine-protein kinase receptor Ret (RET, Homo sapiens, UniProt P07949, V804M)
Structure (SMILES),target,test,setting,measurement,value
CC(=O)Nc1cccc2c1CCN(C(=O)CCNC(=O)c1ccsc1)C2,RET,"enzyme activity, inhibitor, radiometric",10 µM,remaining activity,90.8%
CN(C)c1ncc(F)c(-c2cnn3ncccc23)n1,RET M918T,binding,1 µM,remaining binding,96%
COc1cc2ncnc(Nc3ccc(Oc4ccccc4)cc3C)c2cc1OC,RET V804L,"enzyme activity, inhibitor",1 µM,inhibition,3%
CC(=O)OCc1cnc(C)c2oc(=Nc3ccc(F)cc3)c(C(=O)Nc3ccc4c(c3)OCO4)cc12,RET,"enzyme activity, inhibitor, radiometric",0.1 µM,remaining activity,121%
COc1cc(-c2cc(-c3ccc(N4CCNCC4)cc3)cnc2N)cc(OC)c1OC,"Proto-oncogene tyrosine-protein kinase receptor Ret (RET, Homo sapiens, UniProt P07949, Y791F)","enzyme activity, inhibitor",1 µM,inhibition,13%
CCC(=N\O)/C(C)=C/c1ccc(F)cc1,RET M918T,"cell-free assay, competition with immobilised ligand",1 µM,remaining binding,100%
N[C@H]1CCN(c2nccc(-c3cnn4ncccc34)n2)C1,RET M918T,binding,1 µM,remaining binding,90%
Cc1ccc(NC(=O)Nc2ccc(Nc3cc(-n4ccnc4)nc(C)n3)cc2)c(C)c1,RET,"enzyme activity, inhibitor, radiometric",10 µM,remaining activity,68.1%
Cc1cc(C)c(-n2ccn3nc(-c4cccnc4)cc23)cc1NC(=O)c1cc(C#N)cc(S(F)(F)(F)(F)F)c1,RET V804L,"cell-free assay, competition with immobilised ligand",0.1 µM,remaining binding,93.6%
Cc1cc(NC(=O)c2cccc3cc(-c4cccc5[nH]nc(N)c45)ccc23)ccc1F,RET,"enzyme activity, inhibitor",0.1 µM,activity vs control,37%
CO[C@]1(C(=O)N[C@@H](C)c2ccc(-n3cc(F)cn3)nc2)CC[C@H](c2nc(C)cc(Nc3cc(C)[nH]n3)n2)CC1,RET V804M,"thermal stability, DSF",10 µM,ΔTm,8.7 °C
CCCOc1ccc(OC)c(F)c1C(=O)c1ccc(C(=O)N[C@@H]2CNC[C@H]2NC(=O)c2ccc3[nH]ncc3c2)cc1,RET V804L,"enzyme activity, inhibitor",10 µM,remaining activity,8%
Cc1cnn2ncc(-c3ccnc(N(C)C)n3)c2c1,RET,binding,1 µM,remaining binding,69%
Cc1ccc(NC(=O)c2ccc(C)c(C(F)(F)F)c2)cc1C#Cc1nn(C2CCC(O)CC2)c2ncnc(N)c12 (stereo not shown),RET,cell-free assay,10 µM,remaining signal,2%
Nc1ncnc2occ(-c3ccc(NC(=O)Nc4cc(C(F)(F)F)ccc4F)cc3)c12,RET V804M,cell-free assay,20 µM,remaining signal,0%
Cc1ccc(Nc2nccc(N(C)c3ccc4c(C)n(C)nc4c3)n2)cc1S(N)(=O)=O,RET,cell-free assay,0.5 µM,remaining signal,25.7%
Cc1ccc(C(=O)NCc2ccsc2)cc1C#Cc1cn(C(C)C)c2ncnc(N)c12,RET,"enzyme activity, inhibitor",1 µM,activity vs control,4%
COCCOc1nc(-c2ccc(Cl)nc2)nc2c1CN(C(=O)c1ncn3ccccc13)CC2,RET V804M,"cell-free assay, competition with immobilised ligand",0.1 µM,remaining binding,89%
Cc1cnc(NC2CCOCC2)nc1-n1cnc(C(=O)NC(CN)c2cc(F)cc(Cl)c2)c1 (stereo not shown),RET,"enzyme activity, inhibitor, radiometric",1 µM,remaining activity,111%
O=C1Nc2ccc(Cl)cc2C1=Cc1cc(Cl)c(O)c(Cl)c1,RET,cell-free assay,0.5 µM,remaining signal,80.4%
COc1cc(NC(=O)Nc2ccc(Br)cc2)cc2sc(NC(=O)c3ccccc3)nc12,RET,"enzyme activity, inhibitor, radiometric",10 µM,remaining activity,106%
C[C@H]1CCN(c2nccc(-c3cnn4ncccc34)n2)C1,RET V804M,binding,1 µM,remaining binding,84%
CC/C(=N\NC(=O)NCc1cccc(O)c1)c1ccc(O)c(C)c1O,"Proto-oncogene tyrosine-protein kinase receptor Ret (RET, Homo sapiens, UniProt P07949, S891A)","enzyme activity, inhibitor",0.1 µM,inhibition,6.2%
CCN(CC)CCNC(=O)c1c(C)[nH]c(/C=C2\C(=O)Nc3ccc(F)cc32)c1C,RET,cell-free assay,0.5 µM,remaining signal,3.43%
COc1ccc(CN2C3CC2CN(c2ccc(-c4cc(OCC(C)(C)O)cn5ncc(C#N)c45)cn2)C3)cn1,"Proto-oncogene tyrosine-protein kinase receptor Ret (RET, Homo sapiens, UniProt P07949, L760A)","thermal stability, DSF",10 µM,ΔTm,8.7 °C
COCC(=O)Nc1cc(C(=O)NCc2ccc(C)c(F)c2)cc2ncn(CCc3ccccc3)c12,RET,"enzyme activity, inhibitor, radiometric",0.1 µM,remaining activity,133%
c1cnn2ncc(-c3ccnc(N4CCC45COC5)n3)c2c1,RET M918T,binding,1 µM,remaining binding,97%
COc1cccc(CNC(=O)c2nc3scc(COCc4ccc(C(=O)O)cc4)c3c(=O)[nH]2)c1,RET V804M,"cell-free assay, competition with immobilised ligand",1 µM,remaining binding,95.3%
Cc1cccc(NC(=O)CNC(=O)c2ccccc2NS(=O)(=O)c2ccc3[nH]c(=O)[nH]c3c2)c1C,RET,"enzyme activity, inhibitor, radiometric",0.1 µM,remaining activity,114%
O=C(N1CCS(=O)(=O)CC1)N1C[C@H](c2ccc(OC(F)(F)F)cc2)C[C@H](c2nc(C3CC3)no2)C1,RET V804L,"cell-free assay, competition with immobilised ligand",1 µM,remaining binding,99%
CN(c1nccc(-c2cnn3ncccc23)n1)C1CC1,RET V804M,binding,1 µM,remaining binding,100%
CCc1ccccc1C(=O)Nc1n[nH]c2c(C)c(F)c(C3C(C#N)=C(C)N(C)C(C)=C3C#N)cc12,RET M918T,"cell-free assay, competition with immobilised ligand",1 µM,remaining binding,64%
COc1ccnn2ncc(-c3ccnc(N(C)C)n3)c12,RET,binding,1 µM,remaining binding,100%
Cc1cc(NC(=O)Nc2ccc(F)cc2)cc2sc(NC(=O)c3ccccc3)nc12,RET,"enzyme activity, inhibitor, radiometric",0.1 µM,remaining activity,146%
COc1ccc2c(c1)O[C@H](c1ccc(OC)c(OC)c1)C[C@@H]2NC(=O)C1(c2ccc3c(c2)OC(F)(F)O3)CC1,RET V804M,"cell-free assay, competition with immobilised ligand",1 µM,remaining binding,100%
COc1ccc(OC)c(NC(=O)Nc2cc(OC)c3nc(NC(=O)c4ccccc4)sc3c2)c1,RET,"enzyme activity, inhibitor, radiometric",0.1 µM,remaining activity,114%
Nc1cnc(N2CCc3cc(S(=O)(=O)Nc4c(F)cc(Cl)cc4F)cc(N4CCCC4=O)c32)nc1,RET,"cell-free assay, competition with immobilised ligand",1 µM,remaining binding,89%
